Measurements as given in ChEMBL document CHEMBL1156228 (2010).
“And” between values parts separate entries of the source, which are not always exact repeats. Equal entries are not always repeated.

Experiments:
[1] = Antioxidant activity assessed as superoxide radical-scavenging activity at 1 mM by EPR spectroscopy; assay type: functional
Method in brief: (§1)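 Superoxide generated by xanthine (0.2 mM) plus xanthine oxidase (0.02 U/ml) in PBS pH 7.4 containing DEPMPO spin trap (1 mM) and DTPA (0.1 mM), with or without derivative. The DEPMPO-OOH adduct was measured by EPR and double-integrated. Signal is expressed as percent of the level without derivative.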

[2] = Antioxidant activity assessed as peroxyl radical-scavenging activity at 1 mM by EPR spectroscopy; assay type: functional
Method in brief: (§2)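 Alkylperoxyl radicals generated by thermolysis of 2,2-azobis-2-amidinopropane dihydrochloride (25 mM) in aerobic PBS at 37°C. EPR run in PBS pH 7.4 with DEPMPO (1 mM) and DTPA (0.1 mM), with or without derivative. The DEPMPO-OOR adduct was quantified by double integration and expressed as percent of the untreated level.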

CHO = test: Antioxidant activity in CHO cells assessed as protection from H2O2-induced toxicity at 50 uM pretreated for 2 hrs before H2O2 challenge measured after 1 hr by MTT assay; assay type: functional, Cricetulus griseus
Method in brief: (§3)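 Cells grown to 80% confluence at 37°C in 5% CO2, trypsinized and seeded at about 7,000 cells/well. After 24–48 h they were exposed to derivative for 2 h, then to H2O2 at 1 mM for 1 h. Viability was read by MTT-to-formazan conversion, with at least 6 repeats.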

[3] = Antioxidant activity in HSMC assessed as protection from H2O2-induced toxicity at 50 uM pretreated for 2 hrs before H2O2 challenge measured after 1 hr by MTT assay; assay type: functional, Homo sapiens; method in brief: as §3
[4] = Antioxidant activity assessed as superoxide radical-scavenging activity at 100 uM by EPR spectroscopy; assay type: functional; method in brief: as §1
[5] = Antioxidant activity assessed as peroxyl radical-scavenging activity at 100 uM by EPR spectroscopy; assay type: functional; method in brief: as §2

Row | SMILES | Activity [1] | Activity [2] | Activity (CHO) | Activity [3] | Activity [4] | Activity [5]
1 | COc1ccc(CCN(C)CCCC(CNC(=O)C2=CC(C)(C)N(O)C2(C)C)(c2ccc(OC)c(OC)c2)C(C)C)cc1OC (centres undefined) | 55.2% | 14.9% | 48.9% | 59.1% |  | 
2 | COc1ccc(CCN(C)CCCC(CNC(=O)C2CC(C)(C)N(O)C2(C)C)(c2ccc(OC)c(OC)c2)C(C)C)cc1OC (centres undefined) | 100% | 100% | 62.1% | 40.2% | 84.2% | 98%
3 | COc1ccc(CCN(C)CCCC(CNC(=O)C2=C(c3ccccc3)C(C)(C)N(O)C2(C)C)(c2ccc(OC)c(OC)c2)C(C)C)cc1OC (centres undefined) | 100% | 100% | 68.3% | 47.5% | 79.3% | 86.1%
4 | COc1ccc(CCN(C)CCCC(CNC(=O)C2CC(C)(C)N(O)C(C)(C)C2)(c2ccc(OC)c(OC)c2)C(C)C)cc1OC (centres undefined) | 100% | 90.1% | 50.3% | 40.2% | 76.5% | 
5 | COc1ccc(CCN(C)CCCC(CNC(=O)C2=CC(C)(C)NC2(C)C)(c2ccc(OC)c(OC)c2)C(C)C)cc1OC (centres undefined) | 34.9% | 84.1% | 53.5% | 53.7% |  | 
6 | COc1ccc(CCN(C)CCCC(CNC(=O)C2=C(C)C(C)(C)N(O)C2(C)C)(c2ccc(OC)c(OC)c2)C(C)C)cc1OC (centres undefined) | 100% | 100% | 60% | 39.7% | 78.2% | 100%
7 | COc1ccc(CCN(C)CCCC(CNCC2=CC(C)(C)NC2(C)C)(c2ccc(OC)c(OC)c2)C(C)C)cc1OC (centres undefined) | 100% | 100% | 71.2% | 39.1% | 73.8% | 89.8%
8 | COc1ccc(CCN(C)CCCC(CNC(=O)CC2(C)CCC(C)(C)N2O)(c2ccc(OC)c(OC)c2)C(C)C)cc1OC (centres undefined) | 100% | 100% | 54% | 44% | 70.7% and 78.1% | 89.2%
9 | COc1ccc(CCN(C)CCCC(CNC(=O)C2=CC(C)(C)N(C)C2(C)C)(c2ccc(OC)c(OC)c2)C(C)C)cc1OC (centres undefined) | 60.7% | 89.8% | 55.5% | 48.7% |  | 
10 | COc1ccc(CCN(C)CCC[C@@](CNC(=O)C2=CC(C)(C)N(O)C(C)(C)C2)(c2ccc(OC)c(OC)c2)C(C)C)cc1OC | 100% | 100% | 46.1% | 33.1% | 66.5% | 91.4%
11 | COc1ccc(CCN(C)CCCC(CNCC2=CC(C)(C)N(O)C2(C)C)(c2ccc(OC)c(OC)c2)C(C)C)cc1OC (centres undefined) | 100% | 100% | 63.6% | 43.3% | 88.5% | 92.9%
